This is an account of results in ChEMBL document CHEMBL1123392 (J Med Chem, 1986).

pIC50: −log10 of the molar value. The source made the active and inactive calls. The calls are words filed in the database; no cut-off is given here.

Test [1] concerns Rattus norvegicus. The test is described as follows: Dopaminergic activity in rats rendered hypokinetic by the bilateral injection of 6-hydroxydopamine (6-OHDA) into the anterolateral hypothalamus at dose of 50 mg/kg sc; Inactive. Format: functional, organism-based. Set-up: dose 50 mg/kg.
Test [2] is filed under the species Rattus norvegicus. Description: Ability to induce contralateral rotational behavior in rats with a unilateral 6-OHDA-induced lesion of the nigrostriatal dopamine (DA) pathway. Format: functional. The procedure, abridged: (§1)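 Male Sprague–Dawley rats given unilateral 6-OHDA (8 μg in 3 μL, with ascorbic acid) into the left medial forebrain bundle under pentobarbital anesthesia. Rats were selected 3–4 weeks later for turning 8–10/min after apomorphine 0.25 mg/kg sc. Groups of 4–8 were dosed sc (in water or Tween 80 suspension) and recorded in automatic rotometers until turning stopped. Outputs: total contralateral turns and peak rotations/min.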

The test system of test [3] is Rattus norvegicus. Description: Max. intensity of rotational behavior in rats with a unilateral 6-OHDA-induced lesion of the nigrostriatal dopamine (DA) pathway at dose of 2.5 mg/kg sc. Type of test: functional. The procedure, abridged: as §1
Test [4] concerns the target D(2) dopamine receptor (Rattus norvegicus, UniProt P61169). Description: Compound was for its ability to displace [3H]haloperidol binding to rat striatal Dopamine receptor D2. The procedure, abridged:
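Rat striatal membranes at about 20 mg/mL final tissue concentration. [3H]haloperidol 2 nM, incubated 10 min. Nonspecific binding defined with (+)-butaclamol 1.0 μM.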

For test [5], the system named is Rattus norvegicus. Description: Effective dose which lowered the serum prolactin levels after ip administration in rats. Type of test: functional. The procedure, abridged:
(§2)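 Sprague–Dawley rats given α-methyltyrosine 200 mg/kg ip 1 h before compound. Decapitated 30 min after ip or 60 min after oral dosing. Serum prolactin measured by double-antibody RIA. ED50 = dose lowering prolactin to 50% of the α-methyltyrosine-treated control, from one dose–response curve of at least seven doses with 7–9 rats per dose.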

Test [6] has as its target T1, Adrenergic receptor alpha-1 (Rattus norvegicus, UniProt P15823+P23944+P43140).
T1 sequence (P15823 whole entry): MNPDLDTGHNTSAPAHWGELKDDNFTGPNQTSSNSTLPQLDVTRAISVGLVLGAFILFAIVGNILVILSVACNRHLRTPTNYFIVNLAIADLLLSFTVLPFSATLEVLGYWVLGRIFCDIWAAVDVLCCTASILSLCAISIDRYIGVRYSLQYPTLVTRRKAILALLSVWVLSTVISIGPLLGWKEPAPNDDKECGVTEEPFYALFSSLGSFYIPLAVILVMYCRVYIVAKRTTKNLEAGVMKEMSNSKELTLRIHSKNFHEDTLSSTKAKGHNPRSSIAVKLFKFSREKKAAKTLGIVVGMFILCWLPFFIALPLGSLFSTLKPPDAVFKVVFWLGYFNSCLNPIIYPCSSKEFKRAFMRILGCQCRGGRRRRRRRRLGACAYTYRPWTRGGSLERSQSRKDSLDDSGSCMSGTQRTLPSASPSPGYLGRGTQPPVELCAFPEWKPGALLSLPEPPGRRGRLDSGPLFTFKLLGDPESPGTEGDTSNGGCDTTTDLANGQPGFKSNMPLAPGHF
T1 sequence (P23944 whole entry): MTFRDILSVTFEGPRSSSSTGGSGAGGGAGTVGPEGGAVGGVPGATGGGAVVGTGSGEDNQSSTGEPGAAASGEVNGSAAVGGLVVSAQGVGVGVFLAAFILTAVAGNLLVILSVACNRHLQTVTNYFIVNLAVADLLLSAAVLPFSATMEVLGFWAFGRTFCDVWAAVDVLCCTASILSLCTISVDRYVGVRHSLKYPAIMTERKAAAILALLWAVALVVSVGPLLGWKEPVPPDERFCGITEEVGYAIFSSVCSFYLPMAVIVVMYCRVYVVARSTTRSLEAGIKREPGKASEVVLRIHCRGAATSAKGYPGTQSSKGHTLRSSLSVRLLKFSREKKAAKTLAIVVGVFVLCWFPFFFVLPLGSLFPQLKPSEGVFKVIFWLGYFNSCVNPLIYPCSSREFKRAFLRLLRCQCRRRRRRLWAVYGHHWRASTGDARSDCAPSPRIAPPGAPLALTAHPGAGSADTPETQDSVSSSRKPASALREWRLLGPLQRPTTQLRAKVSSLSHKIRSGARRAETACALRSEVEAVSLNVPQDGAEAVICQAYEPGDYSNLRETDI
T1 sequence (P43140 whole entry): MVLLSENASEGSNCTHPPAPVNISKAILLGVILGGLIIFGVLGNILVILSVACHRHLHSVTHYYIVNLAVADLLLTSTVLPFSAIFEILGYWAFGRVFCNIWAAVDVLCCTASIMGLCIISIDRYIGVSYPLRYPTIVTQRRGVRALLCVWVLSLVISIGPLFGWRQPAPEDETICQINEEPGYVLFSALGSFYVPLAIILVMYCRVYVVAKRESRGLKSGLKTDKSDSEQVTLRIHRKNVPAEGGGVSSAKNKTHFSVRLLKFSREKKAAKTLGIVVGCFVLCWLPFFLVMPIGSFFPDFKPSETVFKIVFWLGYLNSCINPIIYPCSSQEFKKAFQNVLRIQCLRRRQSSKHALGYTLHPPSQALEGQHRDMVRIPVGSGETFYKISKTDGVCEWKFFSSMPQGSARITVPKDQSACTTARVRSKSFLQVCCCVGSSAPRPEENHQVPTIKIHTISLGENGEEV
Description: Ability to displace [3H]WB-4101 from rat brain alpha-1 adrenergic receptor. An outline of the steps:
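Rat whole brain minus cerebellum and brain stem, membranes at about 20 mg/mL final tissue concentration. [3H]WB-4101 0.22 nM, incubated 15 min. Nonspecific binding defined with (-)-norepinephrine 2 μM. IC50 = concentration giving 50% displacement of specific binding, taken from Hill linearization. Three separate experiments.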

For test [7], the system named is Rattus norvegicus. Description: Dopaminergic activity in rats rendered hypokinetic by the bilateral injection of 6-hydroxydopamine (6-OHDA) into the anterolateral hypothalamus at dose of 5 mg/kg sc. Format: functional. The settings on record: route subcutaneous.
The subject of test [8] is Rattus norvegicus. The test is described as follows: Dopaminergic activity in rats rendered hypokinetic by the bilateral injection of 6-hydroxydopamine (6-OHDA) into the anterolateral hypothalamus at dose of 50 mg/kg sc. Format: functional. The note with it: route subcutaneous.
Test [9] has as its system Rattus norvegicus. Description: Effective dose which lowered the serum prolactin levels after po administration in rats. Format: functional. An outline of the steps: as §2
In test [10] the test system is Rattus norvegicus. The test is described as follows: Dopaminergic activity in rats rendered hypokinetic by the bilateral injection of 6-hydroxydopamine (6-OHDA) into the anterolateral hypothalamus at dose of 10 mg/kg sc. Format: functional. The settings on record: route subcutaneous.
The subject of test [11] is Rattus norvegicus. The test is described as follows: Dopaminergic activity in rats rendered hypokinetic by the bilateral injection of 6-hydroxydopamine (6-OHDA) into the anterolateral hypothalamus at dose of 2.5 mg/kg sc. The note with it: route subcutaneous. Type of test: functional.
Test [12] concerns Rattus norvegicus. Description: Dopaminergic activity in rats rendered hypokinetic by the bilateral injection of 6-hydroxydopamine (6-OHDA) into the anterolateral hypothalamus at dose of 1.25 mg/kg sc. Type of test: functional. The note with it: route subcutaneous.
In test [13] the test system is Rattus norvegicus. The test is described as follows: Dopaminergic activity in rats rendered hypokinetic by the bilateral injection of 6-hydroxydopamine (6-OHDA) into the anterolateral hypothalamus at dose of 25 mg/kg sc; Inactive. Type of test: functional, organism-based. Set-up: dose 25 mg/kg.
Test [14] concerns Rattus norvegicus. The test is described as follows: Max. intensity of rotational behavior in rats with a unilateral 6-OHDA-induced lesion of the nigrostriatal dopamine (DA) pathway at dose of 2.5 mg/kg sc. Format: functional. The note with it: route subcutaneous. The procedure, abridged:
as §1

Test [15] is filed under the species Rattus norvegicus. The test is described as follows: Ability to induce contralateral rotational behavior in rats with a unilateral 6-OHDA-induced lesion of the nigrostriatal dopamine (DA) pathway. Type of test: functional. The procedure, abridged: as §1
Test [16] deals with Rattus norvegicus. Description: Dopaminergic activity in rats rendered hypokinetic by the bilateral injection of 6-hydroxydopamine (6-OHDA) into the anterolateral hypothalamus at dose of 25 mg/kg sc. The note with it: route subcutaneous. Format: functional.
The mark [17] stands for this setting: Rattus norvegicus, Serum, ip, read-out: ED50.
Where [18] appears, read: Rattus norvegicus, Serum, po, read-out: ED50.

D(2) dopamine receptor, sequence (P61169 whole entry): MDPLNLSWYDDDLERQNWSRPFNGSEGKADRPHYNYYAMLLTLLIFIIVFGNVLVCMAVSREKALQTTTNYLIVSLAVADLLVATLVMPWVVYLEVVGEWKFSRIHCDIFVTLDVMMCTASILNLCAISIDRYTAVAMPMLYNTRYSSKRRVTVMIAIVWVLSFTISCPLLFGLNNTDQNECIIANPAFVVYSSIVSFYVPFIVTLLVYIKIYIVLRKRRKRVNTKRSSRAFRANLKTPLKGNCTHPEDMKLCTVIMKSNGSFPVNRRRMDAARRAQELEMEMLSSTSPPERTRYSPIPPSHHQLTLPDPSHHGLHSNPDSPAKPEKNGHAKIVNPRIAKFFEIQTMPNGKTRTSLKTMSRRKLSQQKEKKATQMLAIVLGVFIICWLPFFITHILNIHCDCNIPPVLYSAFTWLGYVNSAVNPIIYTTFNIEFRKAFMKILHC

For `O=c1cccccc1N1CCN(CC(O)c2ccc(F)cc2)CC1` (centres undefined), the result in [1] was inactive.
In general, pIC50 refers to −log10 of the IC50, conventionally taken in molar units. A higher pIC50 goes with a small IC50. Usually ED50 stands for the dose that gives a 50% effect, or the effect in half of the subjects. A word on the IC50: it is the point on the concentration scale where inhibition reaches its midpoint. Read a high IC50 as weaker potency in that assay. For the compound `COc1ccc([C@@H](O)CN2CCN(c3cccccc3=O)CC2)cc1OC`, the figures for the Activity in [2] and in test [7] were 140 and 27, respectively. In [3], the Max intensity is reported as 1.3 rotations min-1. Further, the pIC50 in [4] is 4.78. For the same compound, the ED50 in test [5] (setting [17]) worked out at 2.7 mg/kg. Also, in [6], the IC50 amounted to 1.44 µM.
Consider `COc1ccc(CCNCC/N=c2/cccccc2O)cc1OC`, for which, in test [1], the result was inactive.
`COc1ccc(C(O)CN2CCN(c3cccccc3=O)CC2)cc1` (centres undefined): the Activity in test [8] was 105.
`CC(C)C[C@H]1C(=O)N2CCC[C@H]2[C@]2(O)O[C@](NC(=O)[C@@H]3C=C4c5cccc6[nH]c(Br)c(c56)C[C@H]4N(C)C3)(C(C)C)C(=O)N12` [BROMOCRIPTINE]: the results for the Activity in test [2] and in [10] were 836 and 112, respectively. The Max intensity in test [3] worked out at 4.7 rotations min-1. Moreover, the figures for the ED50 in [9] (setting [18]) and in test [5] (setting [17]) were 0.6 mg/kg and 0.24 mg/kg, respectively.
As to `O=c1cccccc1N1CCN(CC(O)c2ccccc2)CC1` (centres undefined), the outcome in test [1] was inactive.
Consider `COc1ccc(CC/N=c2/cccccc2O)cc1OC`, for which the result in test [1] was inactive.
Consider `COc1ccc([C@H](O)CN2CCN(c3cccccc3=O)CC2)cc1OC` [CILADOPA], for which the results for the Activity in test [2] and in [7] were 1770 and 320, respectively. For the same compound, the Max intensity in test [3] is listed as 10.7 rotations min-1. This compound also gave a pIC50 in test [4] of 5.66. Moreover, the ED50 in [9] (setting [18]) was found to be 0.9 mg/kg; in [5] (setting [17]), 0.36 mg/kg. Further, the IC50 in test [6] came to 1.09 µM.
Take `O=c1cccccc1N1CCN(CCc2ccccc2)CC1`: the result in [1] was inactive.
Turning to `COc1ccc([C@@H](O)[C@@H](C)N2CCN(c3cccccc3=O)CC2)cc1OC`, the pIC50 in test [4] is 5.07. In addition, the Activity in test [10] was 55.
For `COc1ccc([C@H](O)[C@@H](C)N2CCN(c3cccccc3=O)CC2)cc1OC` (stereo in doubt; 14), the Activity in [2] is recorded as 1903; in [11], 111. Besides, the Max intensity in test [3] (2.5 mg/kg) stood at 9.5 rotations min-1. In addition, the pIC50 in test [4] was 5.98. In addition, the ED50 in test [9] (setting [18]) turned out to be 0.25 mg/kg; in test [5], 0.2 mg/kg.
Compound `COc1ccc(CCN2CCN(c3cccccc3=O)CC2)cc1OC` had a pIC50 in [4] of 6.06. The compound also yielded an Activity in test [10] of 101.
With `COc1cc(C(O)CN2CCN(c3cccccc3=O)CC2)cc(OC)c1OC` (centres undefined), the outcome in test [1] was inactive.
On to `COc1ccc([C@H](O)[C@@H](C)N2CCN(c3cccccc3=O)CC2)cc1OC` (stereo in doubt; 18), for which the Activity is given as 2109 in test [2] and 186 in test [12]. Besides, the Max intensity in test [3] (2.5 mg/kg) is 14.6 rotations min-1. Besides, the figures for the ED50 in test [9] and in test [5] were 0.15 mg/kg and 0.04 mg/kg, respectively.
In the case of `COc1ccc(C(O)CN2CCN(c3ccccc3)CC2)cc1OC` (centres undefined), the outcome in test [1] was inactive.
As to `COc1cccc(C(O)CN2CCN(c3cccccc3=O)CC2)c1` (centres undefined), in test [1], the outcome was inactive.
On to `COc1ccc(CCN2CCCN(c3cccccc3=O)CC2)cc1OC`, for which the result in [1] was inactive.
As to `COc1cc(C(O)CN2CCN(c3cccccc3=O)CC2)ccc1O` (centres undefined), the result in test [13] was inactive.
As for `COc1ccc([C@H](O)[C@@H](C)N2CCN(c3cccccc3=O)CC2)cc1OC` (stereo in doubt; 17), the Activity in test [2] stood at 121; in test [11], 20. The Max intensity in test [3] (2.5 mg/kg) amounted to 1.1 rotations min-1. In [5], the ED50 amounted to 2.2 mg/kg.
Take `O=c1cccccc1N1CCN(CCc2ccc(F)cc2)CC1`: in test [1], the outcome was inactive.
In test [14], `COc1ccc(C(O)CN2CCN(c3cccccc3=O)CC2)cc1OC.Cl` (centres undefined) registered a Max intensity of 9.2 rotations min-1. Besides, the pIC50 in test [4] was 5.82. Further, the ED50 in [9] (setting [18]) was determined as 2 mg/kg; in [5] (setting [17]), 0.48 mg/kg. This compound gave an IC50 in [6] of 1.07 µM. The Activity in [10] was 191; in test [15], 823.
In [6], `NCCc1ccc(O)c(O)c1` [DOPAMINE] gave an IC50 of 90 µM.
On to `O=c1cccccc1N1CCN(CCc2ccc(O)c(O)c2)CC1`, for which the Activity in test [16] is listed as 98. Besides, in test [4], the pIC50 is 6.12.
